The source made the active and inactive calls. The calls are words filed in the database; no cut-off is given here.
Key:
[1] = molecular target: Procathepsin L (Homo sapiens) (UniProt P07711); test: Inhibition of human cathepsin L assessed as Kinact /Ki ratio using fluorogenic substrate cbz-FR-AMC monitored for 90 to 120 mins by spectrophotometry
Procedure, shortened: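 Continuous kinetic assay with 0.5 ng/mL final cathepsin L and 10 μM Z-FR-AMC, with DMSO below 6%. Inhibitors were a 3-fold, 11-point series from […] to 1.0 μM. Substrate and inhibitor were combined and enzyme was added to start the reaction. AMC release was read for 2 h and converted via an AMC standard curve. Progress curves were fitted to a six-parameter covalent inhibition model (k_inact, association/dissociation constants).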

Trypanosoma cruzi = type: functional; conditions: C2C12, 72 h, read-out: LD50 (the source's name)
Cruzipain = Cruzipain (Trypanosoma cruzi, UniProt P25779); test: Inhibition of recombinant Trypanosoma cruzi Cruzain expressed in Pichia pastoris using Z-Phe-Arg-AMC substrate incubated for 30 mins by fluorescence based assay
Sequence of Cruzipain (P25779 whole entry): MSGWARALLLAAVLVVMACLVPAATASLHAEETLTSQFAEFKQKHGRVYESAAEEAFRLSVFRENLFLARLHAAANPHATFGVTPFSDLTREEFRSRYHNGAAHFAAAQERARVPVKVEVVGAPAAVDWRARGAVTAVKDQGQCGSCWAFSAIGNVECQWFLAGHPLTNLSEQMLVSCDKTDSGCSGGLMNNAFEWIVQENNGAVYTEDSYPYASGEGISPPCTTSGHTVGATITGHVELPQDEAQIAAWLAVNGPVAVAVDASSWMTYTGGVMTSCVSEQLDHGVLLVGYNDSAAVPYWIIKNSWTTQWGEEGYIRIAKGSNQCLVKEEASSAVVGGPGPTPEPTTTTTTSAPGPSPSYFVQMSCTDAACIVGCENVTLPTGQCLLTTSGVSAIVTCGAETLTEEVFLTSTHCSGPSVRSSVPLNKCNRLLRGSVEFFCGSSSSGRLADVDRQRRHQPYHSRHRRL

[2] = Cytotoxicity in mouse C2C12 cells assessed as reduction in cell viability incubated for 3 days; type: cell-based; conditions: read-out: LD50
[3] = molecular target: Procathepsin L (Homo sapiens) (UniProt P07711); test: Irreversible inhibition of human cathepsin L assessed as residual enzyme activity using fluorogenic substrate cbz-FR-AMC incubated for 30 mins followed by 100 fold dilution and measured after 2 hrs by spectrophotometry
[4] = molecular target: Procathepsin L (Homo sapiens) (UniProt P07711); test: Irreversible inhibition of human cathepsin L assessed as residual enzyme activity using fluorogenic substrate cbz-FR-AMC incubated for 30 mins followed by 100 fold dilution and measured after 1 hrs by spectrophotometry
[5] = molecular target: Procathepsin L (Homo sapiens) (UniProt P07711); test: Irreversible inhibition of human cathepsin L assessed as reduction in enzyme activity using fluorogenic substrate cbz-FR-AMC incubated for 30 mins followed by 100 fold dilution and measured after 2 hrs by spectrophotometry
Procedure, shortened: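 Preincubation-dilution: cathepsin L at 100-fold final assay concentration incubated 30 min with inhibitor at 10-fold its IC₅₀. Then diluted 100-fold into assay buffer with 10 μM Z-FR-AMC, giving standard enzyme level and 0.1× IC₅₀ inhibitor. AMC fluorescence read continuously in kinetic mode for 2 h and activity compared with vehicle control.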

[6] = molecular target: Procathepsin L (Homo sapiens) (UniProt P07711); test: Reversible inhibition of human cathepsin L assessed as residual enzyme activity using fluorogenic substrate cbz-FR-AMC incubated for 30 mins followed by 100 fold dilution and measured after 1 hrs by spectrophotometry

Sequence of Procathepsin L (Homo sapiens) (P07711 114-333 limits assumed): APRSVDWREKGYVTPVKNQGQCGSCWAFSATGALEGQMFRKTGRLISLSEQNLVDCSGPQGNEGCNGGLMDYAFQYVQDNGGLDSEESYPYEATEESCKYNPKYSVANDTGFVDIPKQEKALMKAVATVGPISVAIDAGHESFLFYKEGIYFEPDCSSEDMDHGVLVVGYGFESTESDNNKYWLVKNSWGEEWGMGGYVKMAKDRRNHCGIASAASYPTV

| SMILES | Ratio [1] [×10³ /M/s] | LC50 (Trypanosoma cruzi) [nM] | IC50 (Cruzipain) [nM] | CC50 at 72 h [2] [nM] | Activity [3] [%] | inhibition [4] | inhibition [5] | Activity [6] [%] |
| --- | --- | --- | --- | --- | --- | --- | --- | --- |
| CC[C@H](C)[C@@H](C(=O)O[C@@H](CC(C)C)C(=O)N[C@@H](CC(C)C)C(=O)N[C@@H](/C=C/C(=O)N1C(=O)C=C(OC)[C@@H]1Cc1ccccc1)Cc1ccccc1)N(C)C | 6.9 | 1080 | 81 | > 10000 | – | – | – | – |
| CC[C@H](C)[C@@H](C(=O)O[C@@H](CC(C)C)C(=O)N[C@@H](CC(C)C)C(=O)N[C@@H](C)/C=C/C(=O)N1C(=O)C=C(OC)[C@@H]1C)N(C)C [GALLINAMIDE A] | 901 | 14.7 | 0.26 | > 10000 | 5 | Active | – | – |
| CC[C@H](C)[C@@H](C(=O)O[C@@H](CC(C)C)C(=O)N[C@@H](CC(C)C)C(=O)N[C@@H](C)/C=C/C(=O)N1C(=O)C=C(OC)[C@@H]1CC(C)C)N(C)C | 2510 | 5.1 | 0.49 | > 10000 | – | – | – | – |
| O=C(Cn1ccnc1[N+](=O)[O-])NCc1ccccc1 [BENZNIDAZOLE] | – | 1500 | – | – | – | – | – | – |
| CC(C)CCNC(=O)[C@H](CC(C)C)NC(=O)[C@H]1O[C@@H]1C(=O)O | – | – | – | – | – | – | Active | – |
| COC1=CC(=O)N(C(=O)/C=C/[C@H](Cc2ccccc2)NC(=O)[C@H](CC(C)C)NC(=O)[C@H](CC(C)C)OC(=O)[C@H](Cc2ccccc2)N(C)C)[C@H]1Cc1ccccc1 | 1060 | > 10000 | 1.35 | > 10000 | – | – | – | – |
| COC1=CC(=O)N(C(=O)/C=C/[C@H](Cc2ccccc2)NC(=O)[C@H](CC(C)C)NC(=O)[C@H](CC(C)C)OC(=O)[C@H](Cc2ccccc2)N(C)C)[C@@H]1Cc1ccccc1 | 1390 | > 10000 | 3.69 | > 10000 | – | – | – | – |
| CC[C@H](C)[C@@H](C(=O)O[C@@H](CC(C)C)C(=O)N[C@@H](CC(C)C)C(=O)N[C@@H](/C=C/C(=O)N1C(=O)C=C(OC)[C@H]1Cc1ccccc1)Cc1ccccc1)N(C)C | 23.9 | 537 | 37.1 | > 10000 | – | – | – | – |
| COC1=CC(=O)N(C(=O)/C=C/[C@H](C)NC(=O)[C@H](CC(C)C)NC(=O)[C@H](CC(C)C)OC(=O)[C@H](Cc2ccccc2)N(C)C)[C@H]1Cc1ccccc1 | 3480 | 18.6 | 0.73 | > 10000 | – | – | – | – |
| CC[C@H](C)[C@@H](C(=O)O[C@@H](CC(C)C)C(=O)N[C@@H](CC(C)C)C(=O)N[C@H](/C=C/C(=O)N1C(=O)C=C(OC)[C@@H]1CC(C)C)Cc1ccccc1)N(C)C | – | 61.8 | 1.08 | > 10000 | – | – | – | – |
| COC1=CC(=O)N(C(=O)/C=C/[C@H](Cc2ccccc2)NC(=O)[C@H](CC(C)C)NC(=O)[C@H](CC(C)C)OC(=O)[C@H](Cc2ccccc2)N(C)C)[C@H]1C | 819 | 60.3 | 1.2 | > 10000 | – | – | – | – |
| CC[C@H](C)[C@@H](C(=O)O[C@@H](CC(C)C)C(=O)N[C@@H](CC(C)C)C(=O)N[C@H](/C=C/C(=O)N1C(=O)C=C(OC)[C@@H]1Cc1ccccc1)Cc1ccccc1)N(C)C | 719 | 33.8 | 1.15 | > 10000 | – | – | – | – |
| CC[C@H](C)[C@@H](C(=O)O[C@@H](CC(C)C)C(=O)N[C@@H](CC(C)C)C(=O)N[C@H](/C=C/C(=O)N1C(=O)C=C(OC)[C@H]1Cc1ccccc1)Cc1ccccc1)N(C)C | 1030 | 33.3 | 1.07 | > 10000 | – | – | – | – |
| CC[C@H](C)[C@@H](C(=O)O[C@@H](CC(C)C)C(=O)N[C@@H](CC(C)C)C(=O)N[C@@H](C)/C=C/C(=O)N1C(=O)C=C(OC)[C@@H]1Cc1ccccc1)N(C)C | – | 19.1 | 0.76 | > 10000 | – | – | – | – |
| CC[C@H](C)[C@@H](C(=O)O[C@@H](CC(C)C)C(=O)N[C@@H](CC(C)C)C(=O)N[C@H](/C=C/C(=O)N1C(=O)C=C(OC)[C@@H]1C)Cc1ccccc1)N(C)C | – | 35.8 | 0.84 | > 10000 | – | – | – | – |
| COC1=CC(=O)N(C(=O)/C=C/[C@H](Cc2ccccc2)NC(=O)[C@H](CC(C)C)NC(=O)[C@H](CC(C)C)OC(=O)[C@H](C(C)C)N(C)C)[C@H]1CC(C)C | 1780 | 16.4 | 0.25 | > 10000 | – | – | – | – |
| COC1=CC(=O)N(C(=O)/C=C/[C@H](C)NC(=O)[C@H](CC(C)C)NC(=O)[C@H](CC(C)C)OC(=O)[C@H](C(C)C)N(C)C)[C@H]1C | 487 | 12.9 | 2.89 | > 10000 | – | – | – | – |
| CC[C@H](C)[C@@H](C(=O)O[C@@H](CC(C)C)C(=O)N[C@@H](CC(C)C)C(=O)N[C@@H](C)CCC(=O)N1C(=O)C=C(OC)[C@@H]1C)N(C)C | – | – | – | – | – | – | – | 75 |
| C#CCCCCOC1=CC(=O)N(C(=O)/C=C/[C@H](C)NC(=O)[C@H](CC(C)C)NC(=O)[C@H](CC(C)C)OC(=O)[C@H]([C@@H](C)CC)N(C)C)[C@@H]1C | – | 17 | 0.47 | > 10000 | – | – | – | – |
